Reference: ChEMBL document CHEMBL4819003, “Optimization of novel oxidative DIMs as Nur77 modulators of the Nur77-Bcl-2 apoptotic pathway” (Eur J Med Chem, 2021)
The source made the active and inactive calls. The rule behind the calls is not given here.

Tests used:
MDA-MB-231 [1] = experiment: Induction of apoptosis in human MDA-MB-231 cells assessed as PARP cleavage at 0.5 uM measured after 6 hrs by western blot assay; assay type: functional, cell-based
Method in brief: (§1)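 Cells exposed to 0.5 µM for 6 h. Lysates resolved by SDS-PAGE and blotted to PVDF, blocked in 5% milk/TBST, probed with primary antibodies at 1:1000, ECL detection. Apoptosis scored as the densitometric ratio of cleaved PARP band to intact PARP band; mean ± SD, n = 3.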

HCT-116 [2] = experiment: Induction of apoptosis in human HCT-116 cells assessed as PARP cleavage at 0.5 uM measured after 6 hrs by western blot assay; assay type: functional, cell-based; method in brief: as §1
MDA-MB-231 [3] = experiment: Induction of apoptosis in human MDA-MB-231 cells assessed as PARP cleavage at 0.5 uM measured after 6 hrs by western blot assay relative to Di(1H-indol-3-yl)(4-(trifluoromethyl)phenyl)methylium methanesulfonate; assay type: functional
Method in brief: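 MDA-MB-231 in DMEM with 10% FBS, 0.5 µM for 6 h, then PARP western blot with 1:1000 primary antibodies and ECL. Cleaved PARP/PARP band intensity ratio expressed relative to the reference methylium methanesulfonate, whose ratio was set to 1. Mean ± SD, n = 3.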

MDA-MB-231 [4] = experiment: Cytotoxicity against human MDA-MB-231 cells assessed as inhibition of cell growth measured after 24 hrs by MTT assay; assay type: functional, cell-based; settings: MDA-MB-231, 24 h
Method in brief: (§2)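 MTT viability assay, 24 h exposure to a concentration series, 10^4 cells/well. Cancer lines were in DMEM (BT549, MDA-MB-231) or RPMI-1640 (HCT116, SW620) with 10% FBS. MCF10A and NCM460 were in DMEM with 20% FBS and 10 ng/ml EGF. MTT at 5 mg/mL for 4 h at 37 °C, formazan dissolved in DMSO, A490. IC50 from curve fit; mean ± SD, at least 6 experiments.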

BT-549 = experiment: Cytotoxicity against human BT-549 cells assessed as inhibition of cell growth measured after 24 hrs by MTT assay; assay type: functional, cell-based; settings: BT-549, 24 h; method in brief: as §2
MCF-10A = experiment: Cytotoxicity against human MCF-10A cells assessed as inhibition of cell growth measured after 24 hrs by MTT assay; assay type: cell-based; method in brief: as §2
HCT-116 [5] = experiment: Cytotoxicity against human HCT-116 cells assessed as inhibition of cell growth measured after 24 hrs by MTT assay; assay type: functional, cell-based; method in brief: as §2
SW-620 = experiment: Cytotoxicity against human SW-620 cells assessed as inhibition of cell growth measured after 24 hrs by MTT assay; assay type: functional, cell-based; settings: SW-620, 24 h; method in brief: as §2
NCM460 = experiment: Cytotoxicity against human NCM460 cells assessed as inhibition of cell growth measured after 24 hrs by MTT assay; assay type: cell-based; method in brief: as §2
MEF [6] = experiment: Induction of apoptosis in wild type mouse MEF cells assessed as PARP cleavage at 0.5 uM measured after 6 hrs by western blot assay; assay type: functional, cell-based
Method in brief: (§3)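 Wild-type, Nur77−/− or Bcl-2−/− mouse embryonic fibroblasts grown in DMEM with 10% FBS and treated with 0.5 µM for 6 h. PARP cleavage detected by western blot, primary antibodies at 1:1000, ECL.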

MEF [7] = experiment: Induction of apoptosis in mouse MEF cells lacking Nur77 assessed as PARP cleavage at 0.5 uM measured after 6 hrs by western blot assay; assay type: functional, cell-based; method in brief: as §3
MEF [8] = experiment: Induction of apoptosis in mouse MEF cells deficient in Bcl2 assessed as PARP cleavage at 0.5 uM measured after 6 hrs by Western blot assay; assay type: functional, cell-based; method in brief: as §3
[9] = molecular target: T1, Nuclear receptor subfamily 4immunitygroup A member 1 (Homo sapiens, UniProt P22736); experiment: Binding affinity to recombinant human N-terminal His-tagged Nur77-LBD (367 to 598 residues) expressed in Escherichia coli BL21 DE3 by flourescence quenching assay
Method in brief: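 Human Nur77-LBD (367–598), N-terminal His tag, pET15b in E. coli BL21 DE3, Ni resin purified. Nur77-LBD at 1 µM in PBS in a quartz cell, titrated with compound over 0.01–1 µM at 25 °C. Excitation 280 nm, emission scanned 300–500 nm; peak intensity at 330 nm versus compound concentration fitted to a reported formula for Kd.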

[10] = molecular target: T1, Nuclear receptor subfamily 4immunitygroup A member 1; experiment: Binding affinity to recombinant human N-terminal His-tagged Nur77-LBD (367 to 598 residues) expressed in Escherichia coli BL21 DE3 by surface plasmon resonance assay
Method in brief: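 His-tagged human Nur77-LBD (367–598) from E. coli BL21 DE3, diluted to 0.05 mg/mL in 10 mM NaAc pH 5.0 and amine-coupled to a CM5 chip (~9000 RU). Compounds at 0.01–5 µM in PBS with 0.4% DMSO, 25 °C, 30 µL/min; 150 s association, 420 s dissociation, regeneration with 10 mM glycine-HCl pH 2.5. Reference- and blank-subtracted; Kd from global 1:1 kinetic fit.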

T1 sequence (P22736 whole entry, the tested form may be a part): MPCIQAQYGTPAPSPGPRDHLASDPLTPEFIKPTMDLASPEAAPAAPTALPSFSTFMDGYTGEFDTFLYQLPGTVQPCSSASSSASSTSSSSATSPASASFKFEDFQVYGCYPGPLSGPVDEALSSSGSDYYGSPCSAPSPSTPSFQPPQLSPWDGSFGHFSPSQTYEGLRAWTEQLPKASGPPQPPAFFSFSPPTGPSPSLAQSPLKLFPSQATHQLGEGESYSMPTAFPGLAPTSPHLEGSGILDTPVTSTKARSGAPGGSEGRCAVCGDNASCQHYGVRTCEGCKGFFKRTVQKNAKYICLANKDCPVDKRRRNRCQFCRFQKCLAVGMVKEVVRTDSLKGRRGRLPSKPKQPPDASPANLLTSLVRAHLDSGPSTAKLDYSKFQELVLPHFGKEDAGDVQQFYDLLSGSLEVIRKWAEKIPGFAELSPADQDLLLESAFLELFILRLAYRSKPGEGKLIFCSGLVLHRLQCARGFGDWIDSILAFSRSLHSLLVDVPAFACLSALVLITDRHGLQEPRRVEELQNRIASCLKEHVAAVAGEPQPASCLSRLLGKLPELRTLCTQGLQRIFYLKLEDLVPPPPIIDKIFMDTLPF

SMILES | Activity (MDA-MB-231 [1]) | Activity (HCT-116 [2]) | also measured
Fc1ccc([C+](c2c[nH]c3ccccc23)c2c[nH]c3ccccc23)cc1 | Active | Active | –
c1csc([C+](c2c[nH]c3ccccc23)c2c[nH]c3ccccc23)c1 | inactive | Active | –
FC(F)(F)c1ccccc1[C+](c1c[nH]c2ccccc12)c1c[nH]c2ccccc12 | inactive | inactive | –
CCCCn1cc([C+](c2ccc(C(F)(F)F)cc2)c2c[nH]c3ccccc23)c2ccccc21 | Active | Active | –
CS(=O)(=O)[O-].c1ccc([C+](c2c[nH]c3ccccc23)c2c[nH]c3ccccc23)cc1 | Active | inactive | fold change (FC) (MDA-MB-231 [3]): 0.01
c1coc([C+](c2c[nH]c3ccccc23)c2c[nH]c3ccccc23)c1 | inactive | Active | –
CCCCCn1cc([C+](c2ccc(C(F)(F)F)cc2)c2c[nH]c3ccccc23)c2ccccc21 | inactive | inactive | –
Fc1ccccc1[C+](c1c[nH]c2ccccc12)c1c[nH]c2ccccc12 | inactive | inactive | –
c1cncc([C+](c2c[nH]c3ccccc23)c2c[nH]c3ccccc23)c1 | inactive | Active | –
Clc1ccc([C+](c2c[nH]c3ccccc23)c2c[nH]c3ccccc23)cc1 | inactive | Active | –
CC(C)(C)c1ccc([C+](c2c[nH]c3ccccc23)c2c[nH]c3ccccc23)cc1 | inactive | inactive | –
Cc1cccc([C+](c2c[nH]c3ccccc23)c2c[nH]c3ccccc23)c1 | inactive | Active | –
O=C(O)c1ccc([C+](c2c[nH]c3ccccc23)c2c[nH]c3ccccc23)cc1 | inactive | Active | –
FC(F)(F)c1ccc([C+](c2c[nH]c3ccccc23)c2c[nH]c3ccccc23)cn1 | Active | Active | IC50 (MDA-MB-231 [4]): 230 nM; IC50 (BT-549): 50 nM; IC50 (MCF-10A; Homo sapiens, MCF-10A, 24 h): 2980 nM; IC50 (HCT-116 [5]; Homo sapiens, HCT-116, 24 h): 350 nM; IC50 (SW-620): 140 nM; IC50 (NCM460; Homo sapiens, NCM460, 24 h): 8100 nM; Activity (MEF [6]): Active; Activity (MEF [7]): inactive; Activity (MEF [8]): inactive
FC(F)(F)c1ccc([C+](c2c[nH]c3ccccc23)c2c[nH]c3ccccc23)cc1 | – | – | IC50 (MCF-10A; mcf-10a): 3580 nM; IC50 (HCT-116 [5]; hct-116): 260 nM; IC50 (NCM460; ncm460): 5130 nM
Oc1ccccc1[C+](c1c[nH]c2ccccc12)c1c[nH]c2ccccc12 | inactive | inactive | –
COc1cccc([C+](c2c[nH]c3ccccc23)c2c[nH]c3ccccc23)c1 | inactive | Active | –
FC(F)(F)c1ccc([C+](c2c[nH]c3ccccc23)c2c[nH]c3ccccc23)c(C(F)(F)F)c1 | inactive | inactive | –

SMILES | Activity (MDA-MB-231 [1]) | Activity (HCT-116 [2]) | also measured
Cc1ccc([C+](c2c[nH]c3ccccc23)c2c[nH]c3ccccc23)cc1 | inactive | inactive | –
Clc1cccc([C+](c2c[nH]c3ccccc23)c2c[nH]c3ccccc23)c1 | inactive | Active | –
CCn1cc([C+](c2ccc(C(F)(F)F)cc2)c2c[nH]c3ccccc23)c2ccccc21 | Active | Active | IC50 (MDA-MB-231 [4]): 80 nM; IC50 (BT-549): 50 nM; IC50 (MCF-10A; Homo sapiens, MCF-10A, 24 h): 1500 nM; IC50 (HCT-116 [5]; Homo sapiens, HCT-116, 24 h): 100 nM; IC50 (SW-620): 100 nM; IC50 (NCM460; Homo sapiens, NCM460, 24 h): 3080 nM; Kd [9]: 66 nM; Kd [10]: 36 nM; Activity (MEF [6]): Active; Activity (MEF [7]): inactive; Activity (MEF [8]): inactive
Fc1cccc([C+](c2c[nH]c3ccccc23)c2c[nH]c3ccccc23)c1 | Active | Active | –
FC(F)(F)c1cccc([C+](c2c[nH]c3ccccc23)c2c[nH]c3ccccc23)c1.[Cl-] | Active | Active | IC50 (MDA-MB-231 [4]): 290 nM; IC50 (BT-549): 70 nM; IC50 (MCF-10A; Homo sapiens, MCF-10A, 24 h): 5030 nM; IC50 (HCT-116 [5]; Homo sapiens, HCT-116, 24 h): 310 nM; IC50 (SW-620): 130 nM; IC50 (NCM460; Homo sapiens, NCM460, 24 h): 10000 nM; fold change (FC) (MDA-MB-231 [3]): 1.76
Oc1cccc([C+](c2c[nH]c3ccccc23)c2c[nH]c3ccccc23)c1 | inactive | Active | –
Clc1ccccc1[C+](c1c[nH]c2ccccc12)c1c[nH]c2ccccc12 | inactive | inactive | –
c1ccc2c([C+](c3c[nH]c4ccccc34)c3c[nH]c4ccccc34)c[nH]c2c1 | inactive | Active | –
CCCn1cc([C+](c2ccc(C(F)(F)F)cc2)c2c[nH]c3ccccc23)c2ccccc21 | Active | Active | IC50 (MDA-MB-231 [4]): 170 nM; IC50 (BT-549): 100 nM; IC50 (MCF-10A; Homo sapiens, MCF-10A, 24 h): 1310 nM; IC50 (HCT-116 [5]; Homo sapiens, HCT-116, 24 h): 350 nM; IC50 (SW-620): 160 nM; IC50 (NCM460; Homo sapiens, NCM460, 24 h): 5090 nM; Activity (MEF [6]): Active; Activity (MEF [7]): inactive; Activity (MEF [8]): inactive
CCc1ccc([C+](c2c[nH]c3ccccc23)c2c[nH]c3ccccc23)cc1 | inactive | inactive | –
c1ccc(-c2ccc([C+](c3c[nH]c4ccccc34)c3c[nH]c4ccccc34)cc2)cc1 | Active | Active | –
Oc1ccc([C+](c2c[nH]c3ccccc23)c2c[nH]c3ccccc23)cc1 | Active | inactive | –
O=[N+]([O-])c1ccc([C+](c2c[nH]c3ccccc23)c2c[nH]c3ccccc23)cc1 | inactive | Active | –
c1ccc2c([C+](c3c[nH]c4ccccc34)c3csc4ccccc34)c[nH]c2c1 | inactive | Active | –
COc1ccc([C+](c2c[nH]c3ccccc23)c2c[nH]c3ccccc23)cc1 | inactive | inactive | –
Cn1cc([C+](c2ccc(C(F)(F)F)cc2)c2cn(C)c3ccccc23)c2ccccc21 | Active | inactive | –
COC(=O)c1ccc([C+](c2c[nH]c3ccccc23)c2c[nH]c3ccccc23)cc1 | Active | Active | –
